How the values were obtained:
Type in all cases: functional
NCI-H23 = experiment: Antitumor activity against human NCI-H23 cells after 48 hrs by Sulforhodamine B assay; settings: NCI-H23, 48 h
In short: (§1)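 NCI 60-cell-line screen. Secondary five-dose test at 100, 10, 1.0, 0.1 and 0.01 µM with continuous drug exposure for 48 h. Cell growth was estimated by sulforhodamine B protein staining. […] LC50 was also reported.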

M14 = experiment: Antitumor activity against human M14 cells after 48 hrs by Sulforhodamine B assay; settings: M14, 48 h; for CC50: read-out: LC50 (the source's name); in short: as §1
[1] = Antitumor activity against human HOP92 cells after 48 hrs by Sulforhodamine B assay; settings: HOP-92, 48 h; for CC50: read-out: LC50 (the source's name); in short: as §1
K562 = experiment: Antitumor activity against human K562 cells after 48 hrs by Sulforhodamine B assay; settings: K562, 48 h; for CC50: read-out: LC50 (the source's name); in short: as §1
NCI-H522 = experiment: Antitumor activity against human NCI-H522 cells after 48 hrs by Sulforhodamine B assay; settings: NCI-H522, 48 h; for CC50: read-out: LC50 (the source's name); in short: as §1
[2] = Antitumor activity against human UACC62 cells after 48 hrs by Sulforhodamine B assay; settings: UACC-62, 48 h; in short: as §1
[3] = Antitumor activity against human MOLT4 cells after 48 hrs by Sulforhodamine B assay; settings: MOLT-4, 48 h; in short: as §1
MDA-MB-231 = experiment: Antitumor activity against human MDA-MB-231 cells after 48 hrs by Sulforhodamine B assay; settings: MDA-MB-231, 48 h; in short: as §1
[4] = Antitumor activity against human BT549 cells after 48 hrs by Sulforhodamine B assay; settings: BT-549, 48 h; for CC50: read-out: LC50 (the source's name); in short: as §1
MDA-MB-435 = experiment: Antitumor activity against human MDA-MB-435 cells after 48 hrs by Sulforhodamine B assay; settings: MDA-MB-435, 48 h; for CC50: read-out: LC50 (the source's name); in short: as §1
SNB-19 = experiment: Antitumor activity against human SNB19 cells after 48 hrs by Sulforhodamine B assay; settings: SNB-19, 48 h; in short: as §1
[5] = Antitumor activity against human OVCAR5 cells after 48 hrs by Sulforhodamine B assay; settings: OVCAR-5, 48 h; in short: as §1
[6] = Antitumor activity against human RPMI8226 cells after 48 hrs by Sulforhodamine B assay; settings: RPMI-8226, 48 h; in short: as §1
[7] = Antitumor activity against human COLO205 cells after 48 hrs by Sulforhodamine B assay; settings: COLO 205, 48 h; for CC50: read-out: LC50 (the source's name); in short: as §1
SNB-75 = experiment: Antitumor activity against human SNB75 cells after 48 hrs by Sulforhodamine B assay; settings: SNB-75, 48 h; in short: as §1
HOP-62 = experiment: Antitumor activity against human HOP62 cells after 48 hrs by Sulforhodamine B assay; settings: HOP-62, 48 h; in short: as §1
CCRF-CEM = experiment: Antitumor activity against human CCRF-CEM cells after 48 hrs by Sulforhodamine B assay; settings: for CC50: read-out: LC50 (the source's name); in short: as §1
SW-620 = experiment: Antitumor activity against human SW620 cells after 48 hrs by Sulforhodamine B assay; settings: SW-620, 48 h; for CC50: read-out: LC50 (the source's name); in short: as §1
[8] = Antitumor activity against human OVCAR8 cells after 48 hrs by Sulforhodamine B assay; settings: OVCAR-8, 48 h; in short: as §1
[9] = Antitumor activity against human PC3 cells after 48 hrs by Sulforhodamine B assay; settings: PC-3, 48 h; for CC50: read-out: LC50 (the source's name); in short: as §1
[10] = Antitumor activity against human LOXIMVI cells after 48 hrs by Sulforhodamine B assay; settings: LOX IMVI; for CC50: read-out: LC50 (the source's name); in short: as §1
SK-MEL-28 = experiment: Antitumor activity against human SK-MEL-28 cells after 48 hrs by Sulforhodamine B assay; settings: SK-MEL-28, 48 h; in short: as §1
SF-268 = experiment: Antitumor activity against human SF268 cells after 48 hrs by Sulforhodamine B assay; settings: SF-268, 48 h; for CC50: read-out: LC50 (the source's name); in short: as §1
MCF7 = experiment: Antitumor activity against human MCF7 cells after 48 hrs by Sulforhodamine B assay; settings: MCF7, 48 h; for CC50: read-out: LC50 (the source's name); in short: as §1
[11] = Antitumor activity against human Hs 578T cells after 48 hrs by Sulforhodamine B assay; settings: for CC50: read-out: LC50 (the source's name); in short: as §1
SR = experiment: Antitumor activity against human SR cells after 48 hrs by Sulforhodamine B assay; settings: for CC50: read-out: LC50 (the source's name); in short: as §1
MDA-MB-468 = experiment: Antitumor activity against human MDA-MB-468 cells after 48 hrs by Sulforhodamine B assay; settings: MDA-MB-468, 48 h; in short: as §1
[12] = Antitumor activity against human SF295 cells after 48 hrs by Sulforhodamine B assay; settings: SF-295, 48 h; for CC50: read-out: LC50 (the source's name); in short: as §1
[13] = Antitumor activity against human UACC257 cells after 48 hrs by Sulforhodamine B assay; settings: UACC-257, 48 h; for CC50: read-out: LC50 (the source's name); in short: as §1
KM12 = experiment: Antitumor activity against human KM12 cells after 48 hrs by Sulforhodamine B assay; settings: KM12, 48 h; for CC50: read-out: LC50 (the source's name); in short: as §1
HL-60(TB) = experiment: Antitumor activity against human HL-60(TB) cells after 48 hrs by Sulforhodamine B assay; settings: HL-60, 48 h; for CC50: read-out: LC50 (the source's name); in short: as §1
NCI-H226 = experiment: Antitumor activity against human NCI-H226 cells after 48 hrs by Sulforhodamine B assay; settings: NCI-H226, 48 h; for CC50: read-out: LC50 (the source's name); in short: as §1
DU-145 = experiment: Antitumor activity against human DU145 cells after 48 hrs by Sulforhodamine B assay; settings: DU-145, 48 h; for CC50: read-out: LC50 (the source's name); in short: as §1
T47D = experiment: Antitumor activity against human T47D cells after 48 hrs by Sulforhodamine B assay; settings: for CC50: read-out: LC50 (the source's name); in short: as §1
Malme-3M = experiment: Antitumor activity against human MALME-3M cells after 48 hrs by Sulforhodamine B assay; settings: for CC50: read-out: LC50 (the source's name); in short: as §1
[14] = Antitumor activity against human HCC2998 cells after 48 hrs by Sulforhodamine B assay; settings: HCC 2998, 48 h; for CC50: read-out: LC50 (the source's name); in short: as §1
[15] = Antitumor activity against human NCI-ADR-RES cells after 48 hrs by Sulforhodamine B assay; settings: for CC50: read-out: LC50 (the source's name); in short: as §1
[16] = Antitumor activity against human SKOV3 cells after 48 hrs by Sulforhodamine B assay; settings: SK-OV-3, 48 h; for CC50: read-out: LC50 (the source's name); in short: as §1
[17] = Antitumor activity against human OVCAR3 cells after 48 hrs by Sulforhodamine B assay; settings: OVCAR-3, 48 h; for CC50: read-out: LC50 (the source's name); in short: as §1

## Cc1ccc(C2=Nc3c(N)ncnc3NC(c3sc(Cl)nc3Cl)C2)cc1 (stereo unspecified)
NCI-H23
  GI50: 8.23 µM
  LC50: 58.7 µM
M14
  GI50: 2.64 µM
  CC50: 35.6 µM
[1]
  GI50: 3.72 µM
  CC50: 45.4 µM
K562
  GI50: 1.68 µM
  CC50: > 100 µM
NCI-H522
  GI50: 4.05 µM
  CC50: 42.1 µM
[2]
  GI50: 3.05 µM
  LC50: 37.2 µM
[3]
  GI50: 4.06 µM
  LC50: > 100 µM
MDA-MB-231
  GI50: 3.86 µM
  LC50 (concentration killing 50% of cells): 42.1 µM
[4]
  GI50: 3.93 µM
  CC50: 40.6 µM
MDA-MB-435
  GI50: 1.47 µM
  CC50: 39 µM
SNB-19
  GI50: 5.51 µM
  LC50: 47.2 µM
[5]
  GI50: 10.2 µM
  LC50: 46.8 µM
[6]
  GI50: 4.99 µM
  LC50 (concentration causing 50% net cell kill): > 100 µM
[7]
  GI50: 4.18 µM
  CC50: 42.1 µM
SNB-75
  GI50: 1.63 µM
  LC50 (concentration killing 50% of cells): 38.1 µM
HOP-62
  GI50: 3.72 µM
  LC50 (concentration giving 50% net cell kill): 48.9 µM
CCRF-CEM
  GI50: 3.21 µM
  CC50: > 100 µM
SW-620
  GI50: 3.42 µM
  CC50: 40.7 µM
[8]
  GI50: 4.8 µM
  LC50 (concentration killing 50% of cells): 80.7 µM
[9]
  GI50: 5.89 µM
  CC50: 73.1 µM
[10]
  GI50: 5.39 µM
  CC50: 43.2 µM
SK-MEL-28
  GI50: 4.26 µM
  LC50: 42.8 µM
SF-268
  GI50: 5.68 µM
  CC50: 67.3 µM
MCF7
  GI50: 3.56 µM
  CC50: 97.6 µM
[11]
  GI50: 2.44 µM
  CC50: > 100 µM
SR
  GI50: 2.25 µM
  CC50: 76.7 µM
MDA-MB-468
  GI50: 2.12 µM
  LC50: 41.6 µM
[12]
  GI50: 3.06 µM
  CC50: 36.4 µM
[13]
  GI50: 6.76 µM
  CC50: 48.6 µM
KM12
  GI50: 3.8 µM
  CC50: 40.4 µM
HL-60(TB)
  GI50: 2.04 µM
  CC50: > 100 µM
NCI-H226
  GI50: 13.7 µM
  CC50: 90.3 µM
DU-145
  GI50: 11.2 µM
  CC50: 52.4 µM
T47D
  GI50: 3.35 µM
  CC50: > 100 µM
Malme-3M
  GI50: 6.33 µM
  CC50: 44 µM
[14]
  GI50: 10.3 µM
  CC50: 46.8 µM
[15]
  GI50: 3.13 µM
  CC50: 58.5 µM
[16]
  GI50: 3.6 µM
  CC50: 43 µM
[17]
  GI50: 3.6 µM
  CC50: 43.4 µM

## Nc1ncnc2c1N=C(c1ccc3c(c1)OCO3)CC(c1sc(Cl)nc1Cl)N2 (stereo unspecified)
NCI-H23
  GI50: 8.87 µM
  LC50: > 100 µM
M14
  GI50: 2.01 µM
  CC50: 44.6 µM
[1]
  GI50: 4.25 µM
  CC50: 77.5 µM
K562
  GI50: 0.54 µM
  CC50: > 100 µM
NCI-H522
  GI50: 2.51 µM
  CC50: 55.3 µM
[2]
  GI50: 2.17 µM
  LC50: 63.9 µM
[3]
  GI50: 5.91 µM
  LC50: > 100 µM
MDA-MB-231
  GI50: 5.81 µM
  LC50 (concentration killing 50% of cells): 55.7 µM
[4]
  GI50: 3.79 µM
  CC50: 53.9 µM
MDA-MB-435
  GI50: 0.35 µM
  CC50: 48.4 µM
SNB-19
  GI50: 4.83 µM
  LC50: > 100 µM
[5]
  GI50: 6.03 µM
  LC50: > 100 µM
[6]
  GI50: 4.66 µM
  LC50 (concentration causing 50% net cell kill): > 100 µM
[7]
  GI50: 3.48 µM
  CC50: 45.6 µM
SNB-75
  GI50: 1.39 µM
  LC50 (concentration killing 50% of cells): 61.4 µM
HOP-62
  GI50: 5.32 µM
  LC50 (concentration giving 50% net cell kill): 62.6 µM
CCRF-CEM
  GI50: 3.02 µM
  CC50: > 100 µM
SW-620
  GI50: 2.98 µM
  CC50: > 100 µM
[8]
  GI50: 4.86 µM
  LC50 (concentration killing 50% of cells): > 100 µM
[9]
  GI50: 5.15 µM
  CC50: > 100 µM
[10]
  GI50: 7.02 µM
  CC50: 75.6 µM
SK-MEL-28
  GI50: 7.63 µM
  LC50: 91.6 µM
SF-268
  GI50: 9.84 µM
  CC50: 92.2 µM
MCF7
  GI50: 2.81 µM
  CC50: > 100 µM
[11]
  GI50: 2.35 µM
  CC50: > 100 µM
SR
  GI50: 1.9 µM
  CC50: > 100 µM
MDA-MB-468
  GI50: 1.65 µM
  LC50: > 100 µM
[12]
  GI50: 2.21 µM
  CC50: 39.8 µM
[13]
  GI50: 14.6 µM
  CC50: > 100 µM
KM12
  GI50: 3.93 µM
  CC50: 73.6 µM
HL-60(TB)
  GI50: 36.1 µM
  CC50: > 100 µM
NCI-H226
  GI50: 17.7 µM
  CC50: > 100 µM
DU-145
  GI50: 8.45 µM
  CC50: > 100 µM
T47D
  GI50: 5.36 µM
  CC50: > 100 µM
Malme-3M
  GI50: 14.3 µM
  CC50: 59.2 µM
[14]
  GI50: 6.11 µM
  CC50: 48.8 µM
[15]
  GI50: 3.55 µM
  CC50: > 100 µM
[16]
  GI50: 2.78 µM
  CC50: > 100 µM
[17]
  GI50: 3.94 µM
  CC50: 66.8 µM
